Assay results taken from ChEMBL document CHEMBL1124208, “Retro-inverso concept applied to the complete inhibitors of enkephalin-degrading enzymes” (J Med Chem, 1988).

How the values were obtained:
[1] = molecular target: T1, Neprilysin (Oryctolagus cuniculus, UniProt P08049); test: Inhibition of [3H]Ala2-Leu-enkephalin binding to Neutral endopeptidase (NEP)
T1 sequence (P08049 whole entry): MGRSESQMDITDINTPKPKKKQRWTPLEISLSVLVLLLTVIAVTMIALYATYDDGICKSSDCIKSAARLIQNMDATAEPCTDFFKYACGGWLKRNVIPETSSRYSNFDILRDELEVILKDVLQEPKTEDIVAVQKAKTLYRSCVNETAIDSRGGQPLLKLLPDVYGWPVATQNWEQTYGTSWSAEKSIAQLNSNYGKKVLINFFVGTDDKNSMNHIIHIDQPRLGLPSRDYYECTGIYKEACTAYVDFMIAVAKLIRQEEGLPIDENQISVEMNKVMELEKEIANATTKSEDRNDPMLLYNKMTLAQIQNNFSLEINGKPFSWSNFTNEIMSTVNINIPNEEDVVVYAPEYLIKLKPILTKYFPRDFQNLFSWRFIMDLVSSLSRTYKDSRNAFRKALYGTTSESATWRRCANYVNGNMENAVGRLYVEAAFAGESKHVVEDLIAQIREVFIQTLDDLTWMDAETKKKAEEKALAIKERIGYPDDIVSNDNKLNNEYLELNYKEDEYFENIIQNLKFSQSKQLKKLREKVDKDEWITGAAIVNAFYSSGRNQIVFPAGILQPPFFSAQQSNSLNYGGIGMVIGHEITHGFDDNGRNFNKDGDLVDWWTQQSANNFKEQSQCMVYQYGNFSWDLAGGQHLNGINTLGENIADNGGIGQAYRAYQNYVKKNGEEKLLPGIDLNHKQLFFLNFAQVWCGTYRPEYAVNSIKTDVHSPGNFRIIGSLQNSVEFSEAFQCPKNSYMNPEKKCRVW
Method in brief: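 NEP purified to homogeneity from rabbit kidney (single 94 kD band on SDS-PAGE), 1 pmol/100 μL final. Enzyme preincubated 15 min at 25 °C with or without increasing inhibitor in 50 mM Tris-HCl pH 7.0. [3H]D-Ala2-Leu-enkephalin then added at 20 nM final and the reaction stopped after 30 min with HCl. IC50 from log probit analysis of five inhibitor concentrations, mean ± SEM of four independent experiments.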

[2] = Inhibition of [3H]Leu-enkephalin binding to aminopeptidase; design: species or system Sus scrofa
Method in brief: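 Uses commercial purified pig kidney aminopeptidase N without further purification. Enzyme preincubated 15 min at 25 °C with inhibitor in 50 mM Tris-HCl pH 7.0. [3H]Leu-enkephalin then added at 10 nM final (Km 50 μM) and the reaction stopped with HCl. IC50 by log probit analysis of five inhibitor concentrations, mean ± SEM of four independent experiments.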

[3] = Inhibition of [3H]Leu-enkephalin binding to Dipeptidyl aminopeptidase (DAP); design: species or system Rattus norvegicus
Method in brief: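 Membrane-bound DAP partially purified from rat brain. […] IC50 by log probit analysis of five inhibitor concentrations, mean ± SEM of four independent experiments.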

| Structure (SMILES) | IC50 [1] [nM] | IC50 [2] [nM] | IC50 [3] [nM] |
| --- | --- | --- | --- |
| CN(O)C(=O)C[C@@H](Cc1ccccc1)NC(=O)CC(=O)O | 1730 | > 100000 | – |
| O=C(O)CNC(=O)C(CC(=O)NO)Cc1ccccc1 (racemic) | – | 2000 | 21 |
| O=C(CC(Cc1ccccc1)NC(=O)C(Cc1ccccc1)C(=O)O)NO (stereo unspecified) | 3.7 | 6200 | 32.5 |
| CC(C(=O)O)C(=O)NC(CC(=O)NO)Cc1ccccc1 (stereo unspecified) | 1.6 | 8600 | 17.5 |
| O=C(CC(Cc1ccccc1)C(=O)NC(Cc1ccccc1)C(=O)O)NO (racemic) | 2.5 | 130 | – |
| CN(O)C(=O)[C@@H](Cc1ccccc1)NC(=O)CC(=O)O | 6070 | – | – |
| O=C(O)CC(=O)N[C@H](CC(=O)NO)Cc1ccccc1 | 2.5 | 150000 | 450 |
| O=C(O)CC(=O)N[C@@H](CC(=O)NO)Cc1ccccc1 | 0.5 | 2000 | 140 |

Further compounds by falling IC50 [2], results first:

| IC50 [1] [nM] | IC50 [2] [nM] | IC50 [3] [nM] | Structure (SMILES) |
| --- | --- | --- | --- |
| 2500 | 400000 | 2000 | O=C(O)CC(=O)N[C@@H](Cc1ccccc1)C(=O)NO |
| 320 | ~100000 | 71 | CC(C(=O)O)C(=O)NC(Cc1ccccc1)C(=O)NO (stereo in doubt; 9) |
| – | 100000 | 35000 | O=C(O)CNC(=O)C(Cc1ccccc1)C(=O)NO (racemic) |
| 3350 | ~20000 | ~32000 | O=C(O)CC(=O)N[C@H](Cc1ccccc1)C(=O)NO |
| 945 | 6100 | 2700 | CC(C(=O)O)C(=O)NC(Cc1ccccc1)C(=O)NO (stereo in doubt; 8) |
| 1.7 | 380 | 0.9 | C[C@H](NC(=O)[C@@H](CC(=O)NO)Cc1ccccc1)C(=O)O (racemic) [KELATORPHAN] |
